Tests used:
[1] = tested on: L1210; assay: Tested for comparative cytotoxicity as ratio of IC50 value, relative to 3-substituted derivative (1.00).; format: functional, Mus musculus
[2] = tested on: L1210; assay: Tested for comparative cytotoxicity as ratio of IC50 value, relative to OMe derivative (1.00).; format: functional, Mus musculus
[3] = Lipophilicity (HPLC); format: physicochemical
[4] = tested on: L1210; assay: Nanomolar concentration required to reduce the growth of L1210 cells in culture to 50% of control values after 70 h (in vitro); format: functional, cell-based; conditions: Mus musculus, L1210, 70 h
How it was run: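 L1210 cells were grown in culture with drug for 70 h. IC50 is the drug concentration (nM) reducing growth to 50% of control values.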

[5] = tested on: Lewis lung carcinoma cell line; assay: (§1) Average increase in life span of treated animals over control groups of tumor-bearing untreated animals when given at optimal dose; NA means no significant activity (in vivo); format: functional, organism-based; conditions: Mus musculus
How it was run: (§2)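 Mice received drug ip as a solution in 0.1 mL 30% v/v EtOH/water at the optimal dose. For P388, 10^6 cells were inoculated ip and drug given on days 1, 5 and 9. For LL, 10^6 cells were inoculated iv and drug given on days 5, 9 and 13. ILS is the mean life-span increase over untreated tumor-bearing controls, significant above 20% (P388) or 40% (LL). Groups were of six. NA means no significant activity up to acutely toxic doses.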

[6] = tested on: P388; assay: Optimal dose in mg/kg administered intraperitoneally on days 1,5 and 9 required to inhibit the growth of P388 leukemia cells was determined (in vivo); format: functional, Mus musculus
How it was run: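 Mice were inoculated ip with 10^6 P388 cells. Drug was given ip as a solution in 0.1 mL 30% v/v EtOH/water on days 1, 5 and 9. The optimal dose (mg/kg per day) is the one giving maximal increase in life span; survivors were scored at 50 days, in groups of six.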

[7] = tested on: P388; assay: (§3) Average increase in life span of treated animals over control groups of tumor-bearing untreated animals when given at optimal dose (in vivo); format: functional, Mus musculus
How it was run: (§4)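 Mice inoculated ip with 10^6 P388 cells (drug ip on days 1, 5, 9) or iv with 10^6 Lewis lung cells (drug ip on days 5, 9, 13). Drug given as a solution in 0.1 mL 30% v/v EtOH/water, in mg/kg per day. Value is the average life-span increase versus untreated tumor-bearing controls at the optimal dose. Significance thresholds: ILS >20% (P388), >40% (LL). Groups of six.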

[8] = tested on: Lewis lung carcinoma cell line; assay: Optimal dose required after intraperitoneal administration on days 5,9 and 13 to inhibit the growth of lewis lung carcinoma (LL) cells was determined (in vivo); format: functional, Mus musculus
How it was run: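 Mice were inoculated iv with 10^6 Lewis lung cells. Drug was given ip in 0.1 mL 30% v/v EtOH/water on days 5, 9 and 13. The optimal dose (mg/kg per day) is the one giving maximal increase in life span; survivors were scored at 60 days, in groups of six.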

[9] = tested on: P388; assay: as §1; format: functional, organism-based; conditions: Mus musculus; how it was run: as §2
[10] = tested on: Lewis lung carcinoma cell line; assay: as §3; format: functional, Mus musculus; how it was run: as §4
[11] = tested on: Lewis lung carcinoma cell line; assay: Average increase in life span of treated animals over control groups of tumor-bearing untreated animals when given at optimal dose of 25 mg/kg/day; NA means no significant activity (in vivo); format: functional, organism-based; conditions: Mus musculus, in the assay text read “225 mg/kg/day” for “25 mg/kg/day”; how it was run: as §2
[12] = tested on: P388; assay: Average increase in life span of treated animals over control groups of tumor-bearing untreated animals when given at optimal dose of 150 mg/kg/day;NA means no significant activity (in vivo); format: functional, organism-based; conditions: Mus musculus; how it was run: as §2
[13] = tested on: Lewis lung carcinoma cell line; assay: Average increase in life span of treated animals over control groups of tumor-bearing untreated animals when given at optimal dose;NA means no significant effect (in vivo); format: functional, organism-based; conditions: Mus musculus; how it was run: as §2

SMILES	Ratio [1]	Ratio [2]	Rm [3]	IC50 [4] [nM]	OD [6] [mg/kg/day]	ILS max [7]	OD [8] [mg/kg/day]	further results
COc1ccc2nc3cccc(C(N)=O)c3nc2c1	1.4	1	–	–	–	–	–	–
COc1ccc(C(N)=O)c2nc3ccccc3nc12	0.6	1	–	–	–	–	–	–
Cc1cccc2nc3cccc(C(N)=O)c3nc12	0.1	0.9	–	–	–	–	–	–
CN(C)CCNC(=O)c1cccc2nc3cc(Cl)ccc3nc12	–	–	-0.13	1140	65	20	65	ILSmax [5]: Not significant
NC(=O)c1cccc2nc3cc(Cl)ccc3nc12	7.1	0.3	–	–	–	–	–	–
CCN(CC)CCNC(=O)c1cccc2nc3ccccc3nc12	–	–	0.09	2100	225	43	150	ILS max [5]: Not significant
COc1cccc2nc3cccc(C(N)=O)c3nc12	0.05	1	–	–	–	–	–	–
O=C(NCCNCCO)c1cccc2nc3ccccc3nc12	–	–	-0.32	2000	65	–	65	ILS max [5]: Not significant; ILS max [9]: Not significant
O=C(NCCN1CCOCC1)c1cccc2nc3ccccc3nc12	–	–	-0.21	11000	225	–	225	ILSmax [5]: Not significant; ILSmax [9]: Not significant
CN(C)CCNC(=O)c1cccc2nc3cccc(Cl)c3nc12	–	–	-0.37	11	30	61	45	ILS max [10]: 124
Cc1ccc2nc3cccc(C(N)=O)c3nc2c1	1.5	0.9	–	–	–	–	–	–
Cc1cc(C(N)=O)c2nc3ccccc3nc2c1	1	0.5	–	–	–	–	–	–
NC(=O)c1cccc2nc3c(Cl)cccc3nc12	5	0.6	–	–	–	–	–	–
Cc1cccc2nc3c(C(=O)NCCN(C)C)cccc3nc12	–	–	-0.01	820	150	58	150	ILS max [5]: Not significant
CN(C)CCCNC(=O)c1cccc2nc3ccccc3nc12	–	–	-0.21	1500	150	–	225	ILSmax [11]: Not significant; ILSmax [12]: Not significant
COc1cc(C(=O)NCCN(C)C)c2nc3ccccc3nc2c1	–	–	-0.25	830	100	22	150	ILS max [5]: Not significant
Cc1ccc(C(N)=O)c2nc3ccccc3nc12	1	0.7	–	–	–	–	–	–
NC(=O)c1cc(Cl)cc2nc3ccccc3nc12	1	0.4	–	–	–	–	–	–
Cc1ccc2nc3cccc(C(=O)NCCN(C)C)c3nc2c1	–	–	-0.2	630	150	60	225	ILS max [10]: 81
CN(C)CCNC(=O)c1c(Cl)ccc2nc3ccccc3nc12	–	–	-0.27	14900	100	–	–	ILSmax [9]: Not significant
NC(=O)c1cccc2nc3cccc(Cl)c3nc12	0.07	0.2	–	–	–	–	–	–
Cc1ccc2nc3c(C(N)=O)cccc3nc2c1	3.7	0.4	–	–	–	–	–	–

SMILES	Ratio [1]	Ratio [2]	Rm [3]	IC50 [4] [nM]	OD [6] [mg/kg/day]	ILS max [7]	OD [8] [mg/kg/day]	further results
CN(C)CCNC(=O)c1cc2ccccc2c2nc3ccccc3nc12	–	–	0.11	170	65	84	65	ILS max [5]: Not significant
Cc1cccc2nc3c(C(N)=O)cccc3nc12	2	0.6	–	–	–	–	–	–
CN(C)CCNC(=O)c1cccc2nc3ccccc3nc12	–	–	-0.29	1400	150	88	150	ILS max [10]: 57
COc1cccc2nc3cccc(C(=O)NCCN(C)C)c3nc12	–	–	-0.42	48	100	106	100	ILS max [10]: 128
Cc1cc(C(=O)NCCN(C)C)c2nc3ccccc3nc2c1	–	–	-0.15	410	225	91	225	ILS max [10]: 158
COc1cccc2nc3c(C(N)=O)cccc3nc12	6	1	–	–	–	–	–	–
COc1cc(C(N)=O)c2nc3ccccc3nc2c1	1	1	–	–	–	–	–	–
Cc1ccc2nc3c(C(=O)NCCN(C)C)cccc3nc2c1	–	–	-0.18	1500	150	29	100	ILS max [5]: Not significant
COc1ccc2nc3c(C(=O)NCCN(C)C)cccc3nc2c1	–	–	-0.27	4100	100	–	150	ILSmax [5]: Not significant; ILSmax [9]: Not significant
CN(C)CCNC(=O)c1cccc2nc3c(Cl)cccc3nc12	–	–	-0.18	780	150	56	150	ILS max [10]: 49
CN(C)CCNC(=O)c1cccc2nc3ccc4ccccc4c3nc12	–	–	-0.05	33	30	98	45	ILS max [10]: 56
COc1ccc2nc3cccc(C(=O)NCCN(C)C)c3nc2c1	–	–	-0.33	1050	100	39	150	ILS max [5]: Not significant
CN(C)CCNC(=O)c1cc(Cl)cc2nc3ccccc3nc12	–	–	-0.06	160	150	106	150	ILS max [10]: 63
Cc1cccc2nc3cccc(C(=O)NCCN(C)C)c3nc12	–	–	-0.23	42	65	45	65	ILS max [10]: 62
COc1ccc(C(=O)NCCN(C)C)c2nc3ccccc3nc12	–	–	-0.41	550	225	–	–	ILSmax [9]: Not significant
CN(C)CCNC(=O)c1cccc2nc3ccc(Cl)cc3nc12	–	–	-0.2	670	100	64	100	ILS max [10]: 64
NC(=O)c1cccc2nc3ccc(Cl)cc3nc12	4.2	0.6	–	–	–	–	–	–
Cc1ccc(C(=O)NCCN(C)C)c2nc3ccccc3nc12	–	–	0.08	400	100	28	150	ILS max [13]: Not significant
COc1ccc2nc3c(C(N)=O)cccc3nc2c1	5	1	–	–	–	–	–	–
COc1ccc2nc3ccccc3nc2c1C(=O)NCCN(C)C	–	–	-0.5	1620	225	33	225	ILS max [10]: 43
CN(C)CCNC(=O)c1cccc2nc3c(ccc4ccccc43)nc12	–	–	-0.32	310	45	29	45	ILS max [5]: Not significant
COc1cccc2nc3c(C(=O)NCCN(C)C)cccc3nc12	–	–	-0.44	5000	150	–	–	ILSmax [9]: Not significant

Source: ChEMBL document CHEMBL1123882, “Potential antitumor agents. 51. Synthesis and antitumor activity of substituted phenazine-1-carboxamides” (J Med Chem, 1987)
